# Laboratory results from publication PMC7004556 (Cancer Science, 2020).
# “Also recorded” adds a separate entry of the source.
# Test system: patients with advanced solid tumors
# Test: Phase I dose escalation: safety and tolerability
# Format: in vivo, human
# How it was run: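 Patients received a single 1 mg oral dose on cycle 0 day 1, then a washout on days 2-7. Oral once-daily dosing followed in 28-day cycles from day 8-10. Doses were escalated by mTPI design (target DLT rate 25% ± 5%). DLTs were assessed over cycles 0-1 against predefined haematological, non-haematological, calcification and hyperphosphataemia criteria. AEs were coded by MedDRA v20.1 and graded by CTCAE v4.03.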
compound,measurement,setting,value
CNC(=O)n1ccc2cc(Oc3ccnc(NC(=O)c4ccc(C5CCN(CCO)CC5)cc4)c3)c(OCCOC)cc21 [E7090],Dose‐limiting toxicity (DLT),"1 mg QD to 140 mg QD, cycle 0‐cycle 1",No DLT was observed; also recorded: no DLT were reported
same,"ALT increased, treatment‐related TEAE","60 mg (n = 3), any grade",1 (33.3) n (%)
same,"Anemia, treatment‐related TEAE","60 mg (n = 3), any grade",1 (33.3) n (%)
same,"Blood creatinine increased, treatment‐related TEAE","60 mg (n = 3), any grade",2 (66.7) n (%)
same,"Diarrhea, treatment‐related TEAE","60 mg (n = 3), any grade",2 (66.7) n (%)
same,"Lipase increased, treatment‐related TEAE","60 mg (n = 3), any grade",1 (33.3) n (%)
same,"Nausea, treatment‐related TEAE","60 mg (n = 3), any grade",1 (33.3) n (%)
same,"PPE syndrome, treatment‐related TEAE","60 mg (n = 3), any grade",1 (33.3) n (%)
same,"Vomiting, treatment‐related TEAE","60 mg (n = 3), any grade",1 (33.3) n (%)
same,"Anemia, treatment‐related TEAE","100 mg (n = 3), any grade",1 (33.3) n (%)
same,"Blood ALP increased, treatment‐related TEAE","100 mg (n = 3), any grade",1 (33.3) n (%)
same,"Blood creatinine increased, treatment‐related TEAE","100 mg (n = 3), any grade",1 (33.3) n (%)
same,"Hyperphosphatemia, treatment‐related TEAE","100 mg (n = 3), any grade",3 (100.0) n (%)
same,"Lipase increased, treatment‐related TEAE","100 mg (n = 3), any grade",1 (33.3) n (%)
same,"Nausea, treatment‐related TEAE","100 mg (n = 3), any grade",1 (33.3) n (%)
same,"Retinal detachment, treatment‐related TEAE","100 mg (n = 3), any grade",2 (66.7) n (%)
same,"ALT increased, treatment‐related TEAE","140 mg (n = 3), any grade",3 (100.0) n (%)
same,"AST increased, treatment‐related TEAE","140 mg (n = 3), any grade",2 (66.7) n (%)
same,"Anemia, treatment‐related TEAE","140 mg (n = 3), any grade",1 (33.3) n (%)
same,"Blood ALP increased, treatment‐related TEAE","140 mg (n = 3), any grade",2 (66.7) n (%)
same,"Blood creatinine increased, treatment‐related TEAE","140 mg (n = 3), any grade",3 (100.0) n (%)
same,"Diarrhea, treatment‐related TEAE","140 mg (n = 3), any grade",1 (33.3) n (%)
same,"Dysgeusia, treatment‐related TEAE","140 mg (n = 3), any grade",2 (66.7) n (%)
same,"Hyperphosphatemia, treatment‐related TEAE","140 mg (n = 3), any grade",3 (100.0) n (%)
same,"Lipase increased, treatment‐related TEAE","140 mg (n = 3), any grade",1 (33.3) n (%)
same,"Nausea, treatment‐related TEAE","140 mg (n = 3), any grade",1 (33.3) n (%)
same,"PPE syndrome, treatment‐related TEAE","140 mg (n = 3), any grade",1 (33.3) n (%)
same,"Retinal detachment, treatment‐related TEAE","140 mg (n = 3), any grade",1 (33.3) n (%)
same,"Vomiting, treatment‐related TEAE","140 mg (n = 3), any grade",1 (33.3) n (%)
same,"ALT increased, treatment‐related TEAE","180 mg (n = 3), any grade",2 (66.7) n (%)
same,"AST increased, treatment‐related TEAE","180 mg (n = 3), any grade",2 (66.7) n (%)
same,"Blood creatinine increased, treatment‐related TEAE","180 mg (n = 3), any grade",1 (33.3) n (%)
same,"Diarrhea, treatment‐related TEAE","180 mg (n = 3), any grade",3 (100.0) n (%)
same,"Dysgeusia, treatment‐related TEAE","180 mg (n = 3), any grade",1 (33.3) n (%)
same,"Hyperphosphatemia, treatment‐related TEAE","180 mg (n = 3), any grade",3 (100.0) n (%)
same,"Lipase increased, treatment‐related TEAE","180 mg (n = 3), any grade",1 (33.3) n (%)
same,"Nausea, treatment‐related TEAE","180 mg (n = 3), any grade",1 (33.3) n (%)
same,"PPE syndrome, treatment‐related TEAE","180 mg (n = 3), any grade",2 (66.7) n (%)
same,"Vomiting, treatment‐related TEAE","180 mg (n = 3), any grade",1 (33.3) n (%)
same,"ALT increased, treatment‐related TEAE","180 mg (n = 3), ≥Grade 3",2 (66.7) n (%)
same,"AST increased, treatment‐related TEAE","180 mg (n = 3), ≥Grade 3",1 (33.3) n (%)
same,"Vomiting, treatment‐related TEAE","180 mg (n = 3), ≥Grade 3",1 (33.3) n (%)
same,"Blood creatinine increased, treatment‐related TEAE","1‐30 mg (n = 12), any grade",2 (16.7) n (%)
same,"Lipase increased, treatment‐related TEAE","1‐30 mg (n = 12), any grade",1 (8.3) n (%)
same,"Nausea, treatment‐related TEAE","1‐30 mg (n = 12), any grade",1 (8.3) n (%)
same,Recommended dose for Part 2 (expansion part),QD,140 mg
same,"ALT increased, treatment‐related TEAE","Total (N = 24), any grade",6 (25.0) n (%)
same,"AST increased, treatment‐related TEAE","Total (N = 24), any grade",4 (16.7) n (%)
same,"Anemia, treatment‐related TEAE","Total (N = 24), any grade",3 (12.5) n (%)
same,"Blood ALP increased, treatment‐related TEAE","Total (N = 24), any grade",3 (12.5) n (%)
same,"Blood creatinine increased, treatment‐related TEAE","Total (N = 24), any grade",9 (37.5) n (%)
same,"Diarrhea, treatment‐related TEAE","Total (N = 24), any grade",6 (25.0) n (%)
same,"Dysgeusia, treatment‐related TEAE","Total (N = 24), any grade",3 (12.5) n (%)
same,"Hyperphosphatemia, treatment‐related TEAE","Total (N = 24), any grade",9 (37.5) n (%)
same,"Lipase increased, treatment‐related TEAE","Total (N = 24), any grade",5 (20.8) n (%)
same,"Nausea, treatment‐related TEAE","Total (N = 24), any grade",5 (20.8) n (%)
same,"PPE syndrome, treatment‐related TEAE","Total (N = 24), any grade",4 (16.7) n (%)
same,"Retinal detachment, treatment‐related TEAE","Total (N = 24), any grade",3 (12.5) n (%)
same,"Vomiting, treatment‐related TEAE","Total (N = 24), any grade",3 (12.5) n (%)
same,"ALT increased, treatment‐related TEAE","Total (N = 24), ≥Grade 3",2 (8.3) n (%)
same,"AST increased, treatment‐related TEAE","Total (N = 24), ≥Grade 3",1 (4.2) n (%)
same,"Vomiting, treatment‐related TEAE","Total (N = 24), ≥Grade 3",1 (4.2) n (%)
same,Maximum tolerated dose (MTD),daily oral dose of 1‐180 mg,not reached
same,Drug‐related deaths,in vivo,No drug‐related deaths were reported
same,Number of AE of hyperphosphatemia,in vivo,nine
same,Number of AE of retinal detachment,in vivo,three
same,SAE considered related to the study drug,in vivo,None
same,TEAE leading to discontinuation of the study drug,in vivo,no TEAE led to discontinuation
same,TEAE leading to dose reduction: PPE syndrome,in vivo,2 n
same,TEAE leading to dose reduction: increased ALT,in vivo,2 n
same,TEAE leading to dose reduction: increased AST,in vivo,1 n
same,TEAE‐related dose interruption: anorexia,in vivo,2 n
